Results from the EternaBench riboswitch data.

Test system: MS2 coat protein
Assay: apparent Kd, MS2 coat protein; higher = weaker binding; RNA-MaP array; FMN 200 µM where present
How it was run: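 The apparent Kd is the median of filtered binding-curve fits, one per cluster, to green signal normalised to red-channel RNA signal and control-cluster median Fmax. The clusters were on Illumina sequencing chips, and stalled E. coli RNA polymerase had transcribed the designs on them. Titration used SNAP-549-labelled MS2 coat protein from 0.7 or 1.5 nM, doubling to 3 µM, without and then with constant ligand, in 100 mM Tris-HCl pH 7.5, 80 mM KCl, 4 mM MgCl2, BSA, DTT, yeast tRNA and Tween-20.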

[1] = designed as: ON switch for flavin mononucleotide, no ligand
[2] = ligand present: flavin mononucleotide, designed as: ON switch for flavin mononucleotide
[3] = designed as: OFF switch for flavin mononucleotide, no ligand
[4] = ligand present: flavin mononucleotide, designed as: OFF switch for flavin mononucleotide

| Sequence | apparent Kd [1] [µM] | apparent Kd [2] [µM] | apparent Kd [3] [µM] | apparent Kd [4] [µM] |
| --- | --- | --- | --- | --- |
| GCAGCAAUCUAAUACAUGAGGAUCACCCAUGUCGAGAGAUAUGAGGAUAUGCAUCUGAAGAAGAUGCAGAAGGCAUUGUGCUGC | 0.0107 | 0.00648 |  |  |
| CUGUUGUGGUACUGCAUGGCUUGGAGAGAAGGGUGAUUCACAUGAGGAUCACCCAUGUAGGACUUACAGGAUAUUUCCGGGUCU | 0.0626 | 0.1 |  |  |
| UCAUUUUACACAGGAUAUACUCAUAUACAGUUGUUUGGCUCUUACAUGUUAGUAGAAGGGUGCAACAUGAGGAUCACCCAUGUA | 0.621 | 0.25 |  |  |
| UUGGUUGUCGUAGGAUAUGUAGGAUAUUCCUACAUGAGGAUCACCCAUGUUCGCAUGGAAGAAGGACAGAAUGACGAUGACCAG | 1.11 | 0.0271 |  |  |
| UGAUCUAUGUAGAAGGCCCAUAUCUAUAUUUAGGGAGGAUAUACAUGAGGAUCACCCAUGUAUAGAGCUAGUGGACUGGUCAGC |  |  | 0.048 | 0.0694 |
| AAUAAGUCAGGAUAUACUAUGUCAGGAGAGAGACUGACUAUGUAGAAGGGACAUGAGGAUCACCCAUGUAAUAA |  |  | 0.0286 | 0.0359 |
| UCCAGAUCGCGAGGUAGGAGUAGCAGAAGGCGACCGGUGCCAGAUGACAUGAGGAUCACCCAUGUCGAGGAUAUGCUACAGAAU |  |  | 0.00649 | 0.0132 |
| GAUUAACAUGAGGAUCACCCAUGUGAGGAUAUGGACUGGCUCACUUUUCGAUUCCCGUCUAGAAGGCGCAUUUU |  |  | 0.0501 | 0.0502 |
| UAUGGUAAAGUCAGGAUAUACGUACGUCGUUCUAGGUAGAAGGGACAUGAGGAUCACCCAUGUAUGGUAGUGUU |  |  | 0.09 | 0.0889 |
| CGAUAUUAUAGAGGAUAUGUUUAACAUGAGGAUCACCCAUGUGAGGUGGAAUUAAUGUAUAACUUACAGAAGGCUAUACAAUCG |  |  | 0.417 | 0.5 |
| GGUGUCAUCGAGAAGGCCUCAACAUGAGGAUCACCCAUGUUGUAAUAUGGGAGGAUAUCGAUGAUACAGCUACGUUUCGUAGCC | 0.0207 | 0.00623 |  |  |
| AAUUUACAGGGAGGAUAUACAUGAGGAUCACCCAUGUAAUCAUAUGAUAUUUUUUUUGUAUGAGUGUAGAAGGCCCAAAUACCA |  |  | 0.0115 | 0.013 |
| GCAGCUAAUGCAGGAUAUCAGCACGUGUAGUGCUGAGAAGGGCACAUGAGGAUCACCCAUGUGAUCAAUCAAUGUUAAUGCUGC |  |  | 0.00943 | 0.0383 |
| GUGGAGUAAGGAUAUACAUGAGGAUCACCCAUGUGAGGGUAUGUGAUGGGAGUAGGUUGUAGAAGGUACGAGGA |  |  | 0.287 | 0.131 |
| GGUUACAAGUAAGGAUAUGCAUAUGAAACAUAUGCAGAAGGUACAUGAGGAUCACCCAUGUUAUUGCAAAGCGAAUAAGUAACC |  |  | 0.0156 | 0.0209 |
| UAAAUACAUGAGGAUCACCCAUGUCAAAAGACAUGAGGAUAUGUACAGACUUCGGUCUGUACAGAAGGCAUGAAAA | 0.68 | 0.0554 |  |  |
| AAAAGACAUGAGGAUCACCCAUGUAAAAACAUAGGAGGAUAUGUUUGGAAACUAGACUGAACAGAAGGCCUUUGUC | 0.0229 | 0.017 |  |  |
| UUUUAAUAAUAGAAGGAGCACUACAUGAGGAUCACCCAUGUGUUAGUAGUUAGGAUAUAUAAUAACAUGAGGAUCACCCAUGUA | 0.0836 | 0.0407 |  |  |
| AUAUGACAUGAGGAUCACCCAUGUGAGGAUAUAUGCGCAGGUCCAGGGACGGCUGUGCAUAGAAGGUGCUUGGG |  |  | 0.307 | 0.268 |
| GUCAGCUCGUGAGGAUAUACAACACUGCUUCGGCAGUCUAUUAAGAUCACAUGAGGAUCACCCAUGUAGAAGGCACGAGCUGAU |  |  | 0.0149 | 0.292 |
| GGGUACAUCGGAGGAUAUCAUGUAAAUACAUGAGGAUCACCCAUGUCGAUGGAGACAUCGGAGAUUGAGAAGGCCGAUGUACCU | 0.152 | 0.00875 |  |  |
| GUGGCUCCCACAGGAUAUCCACAUGAGGAUCACCCAUGUCUAAUUAACAAAGGAGAAGGGUGGGACAAUUCUGGUGACUGAGAA | 0.0301 | 0.00489 |  |  |
| GGUUGGUAUUACAACGGCCUGAGGGAGGAUAUACAAGGCCGGCGUCGCACAUGAGGAUCACCCAUGUAGAAGGCCCAAGGCCUG |  |  | 0.00697 | 0.012 |
| UUCGGCGCACAGAAGGAUCGGUACAUGAGGAUCACCCAUGUAAGCAAAGAUAGGAUAUGUGGAGCUUACAGGGAAAAUGAACAA | 0.0932 | 0.019 |  |  |

| Sequence | apparent Kd [1] [µM] | apparent Kd [2] [µM] | apparent Kd [3] [µM] | apparent Kd [4] [µM] |
| --- | --- | --- | --- | --- |
| UUAGCAACAUGAGGAUCACCCAUGUAGGAUAUCGCUAUUGUAAUCAUGAAACAUGAUUACAAUAGCGAGAAGGACAUAUGCUAG |  |  | 0.00988 | 0.0107 |
| GUAUCAUACCAAGGAUAUUUAGGACUUGUAUAGACAUGAGGAUCACCCAUGUGGCGUUAGUCACGGGAGAAGGUGGUAUGAUAC | 0.0884 | 0.0175 |  |  |
| CACAUUUUAACAGGAUAUGUAAGGUUGUUUAUUAUUGCAUUUACACUCAUUACAGAAGGGUUAUACAUGAGGAUCACCCAUGUG | 0.0201 | 0.0145 |  |  |
| UGACUCGGAGGAUAUACAUGAGGAUCACCCAUGUUUACUUGCCGCCGAGUAACCUGGUGUAGAAGGUCGAGUGU |  |  | 0.0172 | 0.0137 |
| GGUUGUCAUAGUCAUCCUUUCCGUACAUGAGGAUCACCCAUGUAGGAUAUGCUACUCAAAGAGUAGCAGAAGGGCGUGUGUCUU |  |  | 0.0172 | 0.0188 |
| GGACAUUUACAGAAGGGCAAGCUCGAAAGAGGAGAAAGAGAACGAGCUUGCAGGAUAUGUUGAACAUGAGGAUCACCCAUGUCU | 0.00975 | 0.00769 |  |  |
| AGGUCAACCACAGGAUAUGGCUAGCAUAGCUAGCCAGAAGGGUGGUCGUUGCCAUGUACAUACAUGAGGAUCACCCAUGUAUCC | 0.179 | 0.0547 |  |  |
| UAACAGUUAGGAUAUACCAGGGUAUCCUCGCGGCGCCGAAAACAUGAGGAUCACCCAUGUAGAAGGAACCGUUU |  |  | 0.065 | 0.0196 |
| GCGUCAGAAUUAAUUGUGACAGACAGAAGGCAAUAGUAUGUGACAGACAUGAGGAUCACCCAUGUUGAGGAUAUGUAUUGACAC |  |  | 0.0066 | 0.00736 |
| AGACCGCUACGCCGGUUUCACGCACAGGAUAUGCGGUUACAUGAGGAUCACCCAUGUGGCCAUGUGCAGAAGGGUGGUUCGUGC | 0.0212 | 0.0149 |  |  |
| AUCAGCUCGUCAGGAUAUACAUCACUGCUUCGGCAGUGUGGUAAGGUCACAUGAGGAUCACCCAUGUAGAAGGGACGAGCUGAU |  |  | 0.00848 | 0.106 |
| GGAUUACAUGAGGAUCACCCAUGUGAGGAUAUCGAUGUCCUGUCUUUCGUGCGGGACUCGAGAAGGCACUUGGA |  |  | 0.0452 | 0.141 |
| AGCGUGUAAGGAUAUACGUCGGACAGCAAAUGCUAUCCCUAGUAGAAGGUACAUGAGGAUCACCCAUGUGUCCA |  |  | 0.0229 | 0.0588 |
| AUAAGCUCGUCAGGAUAUGCGACACUGUUUCGGCAGUGUGGUAUGAUCACAUGAGGAUCACCCAUGUAGAAGGGACGAGCUUAU |  |  | 0.00609 | 0.0117 |
| CCGCAUAAGCAGGAUAUCGUAUCGGAAACGAUACGAGAAGGGUUAACAUGAGGAUCACCCAUGUUCCUUAACGG |  |  | 0.0179 | 0.0182 |
| CAGCGAUAGCUAAAGUAUCUAUCAGAGGAUAUUUAUGAAACAUGAGGAUCACCCAUGUGACACUGGGAGAAGGCUGAUAGAUAG | 0.0101 | 0.00525 |  |  |
| CGCACUGAUAGAGGAUAUGUUUUACAUGAGGAUCACCCAUGUGUACAAGGAUCAAUAUAUUAGUAACAGAAGGCUAUUAGUGCG |  |  | 0.0247 | 0.0215 |
| UCUGCCGCCGUGAGGAUAUGCCCAAAUAAAAGCGGGCAGAAGGCACAUGAGGAUCACCCAUGUCCCGCGGUUUU |  |  | 0.0158 | 0.0384 |
| GUCAGCUCGUGAGGAUAUACAUGUGCUGGAGACAGCACUAUUAAGUUCACAUGAGGAUCACCCAUGUAGAAGGCACGAGCUGAU |  |  | 0.0159 | 0.0208 |
| UUUAUUUCGGCAGGAUAUACAUGUAUAUAUAUUCCUUCAUAUCUUAUUACAUGAGGAUCACCCAUGUAGAAGGGCCUUCUUCUC |  |  | 0.0384 | 0.0421 |
| UAUUUAAGAGGAUAUACAUGAGGAUCACCCAUGUGUGUCUAUACGCGUGAUUUUUCAUGUAGAAGGCUUGGGUA |  |  | 0.16 | 0.0605 |
| GCCGAUUAAGUCAGGAUAUACCUAUGGAUACAUAGGUAGAAGGGACAUGAGGAUCACCCAUGUUCCUCAGCGGC |  |  | 0.0166 | 0.0502 |
| GACGUCGGAAGUCGACGCCACUACAAGGAUAUGCACAUGAGGAUCACCCAUGUUACGAAAUCGUAGCAGAAGGUGUAGUCGUCU | 0.245 | 0.024 |  |  |
| UUACCUCAUAUGGUUACAUGAGGAUCACCCAUGUGAAUAGCACAGGAUAUCACGAGGGCCACGUGUGAGAAGGGUGAUGUGAGG | 0.438 | 0.167 |  |  |
